According to publication PMC2275130 (Nucleic Acids Research, 2008):

Assays:
Assay type in all cases: biochemical
HCV NS5BCΔ21 [1] = molecular target: T1, HCV NS5BCΔ21 (Hepatitis C virus genotype 1b, UniProt P26663); experiment: Determination of Ki and mode of inhibition; conditions: towards template/primer (poly rA/U12 varied), UTP fixed 25 μM
Method in brief: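 Aliquots were taken at defined times, quenched in 5% TCA/0.5 mM pyrophosphate, and counted by GF-B filter binding. Ki and mode came from Dixon and Cornish-Bowden plots. Each run was done at least twice; values average at least triplicates.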

HCV NS5BCΔ21 [2] = molecular target: T1, HCV NS5BCΔ21; experiment: NS5B RdRp assay; conditions: NS5B inhibition (IC50 μM), poly rA/U12, 25 μM UTP, 0.5 mM MnCl2, 10% DMSO, 1 h at 30°C
Method in brief: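 NS5BCΔ21 (300–500 ng) and poly rA/U12 (0.5 μM) sat 5 min on ice before NTPs were added. Reactions ran 1 h at 30°C, then TCA quench and GF-B counting. IC50s were read from curves relative to DMSO control, from at least two independent runs.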

HCV NS5BCΔ21 [3] = molecular target: T1, HCV NS5BCΔ21; experiment: Gel-based incorporation assay; conditions: highest concentration of wedelolactone (lane 5, 100 μM), poly rA/U12, 20 min
Method in brief: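 Stopped with 25 mM EDTA/0.5% SDS, then phenol-chloroform extracted and ethanol precipitated. Products were heated 90°C for 5 min, run on denaturing 6% polyacrylamide/7 M urea gel and imaged by phosphorimager.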

[4] = molecular target: Klenow fragment of E. coli DNA polymerase I (Escherichia coli, UniProt P00582); experiment: Klenow polymerase counter screen; conditions: read-out: IC50 Klenow polymerase counter screen; poly rA/dT18, 10% DMSO
Method in brief: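 Exonuclease-deficient Klenow fragment from E. coli BL-21(DE3), purified by ammonium sulfate fractionation and Biorex-70, used at 10 nM. Ran 37°C for 20 min, TCA/pyrophosphate quench, GF-B filtration, scintillation counting.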

HIV-1 RT = HIV-1 RT (Human immunodeficiency virus type 1 group M subtype B, UniProt P04585); experiment: HIV-1 RT counter screen
Method in brief: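 His-tagged p66/p51 heterodimeric wild-type RT, Ni-NTA purified, used at 10 nM. Reactions ran 37°C for 20 min, were stopped with ice-cold 5% TCA/0.5 mM pyrophosphate, filtered on GF-B and scintillation counted.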

COc1cc(O)c2c(c1)oc(=O)c1c3cc(O)c(O)cc3oc21 [Wedelolactone, 7-methoxy-5,11,12-trihydroxy-coumestan] showed a Ki (HCV NS5BCΔ21 [1]; Ki competitive) of 11.2 µM, a Ki uncompetitive (HCV NS5BCΔ21 [1]) of 43 µM and an IC50 (HCV NS5BCΔ21 [2]) of 36.1 µM. The “extension product formation (gel)” value (HCV NS5BCΔ21 [3]) was “no detectable extension product”, the IC50 [4] was over 700 µM and the IC50 (HIV-1 RT) was over 250 µM.
